According to ChEMBL document CHEMBL3779876, “Synthesis and biological evaluation of novel 2,3-dihydrochromeno[3,4-d]imidazol-4(1H)-one derivatives as potent anticancer cell proliferation and migration agents” (Eur J Med Chem, 2016):
Each block holds one compound with its values, some of them ahead of it. Active and inactive are the calls of the source. No cut-off for these calls is given here.

Legend:
[1] = Growth inhibition of human HCT116 cells assessed as cell viability after 72 hrs by MTT assay; assay type: functional, cell-based; settings: HCT-116, 72 h
How it was run: (§1)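 Cells were grown in DMEM or RPMI with 10% FBS and 1% penicillin/streptomycin at 37 °C, 5% CO2. They were seeded at 2000–3000 cells, rested 24 h, then exposed to a range of concentrations for 72 h. MTT (5 mg/mL stock) was added for 2–4 h at 37 °C and formazan dissolved in DMSO. A570 was read and IC50 calculated; triplicate wells, three separate experiments.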

[2] = Growth inhibition of human PC3 cells assessed as cell viability after 72 hrs by MTT assay; assay type: functional, cell-based; settings: PC-3, 72 h; how it was run: as §1
[3] = Growth inhibition of human U87MG cells assessed as cell viability after 72 hrs by MTT assay; assay type: functional, cell-based, U-87MG ATCC; settings: U-87 MG; how it was run: as §1
[4] = system: SW-620; experiment: Induction of apoptosis in human SW620 cells assessed as early apoptotic cells at 0.3125 uM after 24 hrs by Annexin V-FITC/propidium iodide staining based flow cytometry (reference value: 2.81%); assay type: functional
[5] = Cell cycle arrest in human SW620 cells assessed as accumulation at G2/M phase at 5 uM after 24 hrs by propidium iodide staining based flow cytometry (reference value: 22.88%); assay type: functional; settings: SW-620
[6] = Cell cycle arrest in human SW620 cells assessed as accumulation at S phase at 2.5 uM after 24 hrs by propidium iodide staining based flow cytometry (reference value: 38.65%); assay type: functional; settings: SW-620
[7] = Antitumor activity against human HCT116 cells xenografted in Balb/c athymic nude mouse assessed as tumor growth inhibition at 80 mg/kg, ip once in 2 days for 24 days measured every 2 days during compound treatment relative to control; assay type: functional; settings: HCT-116, ip, read-out: TGI
How it was run: (§2)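 Female BALB/c athymic nude mice, 7 weeks old, received 1×10^7 HCT116 cells s.c. in the right flank. After one week, at about 100 mm³ mean tumour volume, mice were randomised to three groups of 8. Groups got vehicle, 40 or 80 mg/kg i.p. once every two days for 24 days. Tumour size and body weight were measured every two days. Volume = L×W²×0.5; inhibition was taken from mean volume change versus vehicle.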

[8] = system: SW-620; experiment: Induction of apoptosis in human SW620 cells assessed as late apoptotic cells at 0.625 uM after 24 hrs by Annexin V-FITC/propidium iodide staining based flow cytometry (reference value: 1.02%); assay type: functional
[9] = system: SW-620; experiment: Induction of apoptosis in human SW620 cells assessed as late apoptotic cells at 0.3125 uM after 24 hrs by Annexin V-FITC/propidium iodide staining based flow cytometry (reference value: 1.02%); assay type: functional
[10] = system: HCT-116; experiment: Inhibition of colony formation in human HCT116 cells at 0.3125 to 2.5 uM after 20 days by crystal violet staining based microscopic analysis; assay type: functional, cell-based
How it was run: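 HCT116 cells were plated at 500 per well, left overnight at 37 °C, then treated with fresh compound-containing medium. Colonies were washed with cold PBS, fixed in 4% paraformaldehyde and stained with 0.5% crystal violet for 15 min. Colonies over 50 cells were counted by microscope and expressed as % of control; three independent experiments.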

[11] = Cell cycle arrest in human SW620 cells assessed as accumulation at G2/M phase at 0.625 uM after 24 hrs by propidium iodide staining based flow cytometry (reference value: 22.88%); assay type: functional; settings: SW-620
[12] = Cell cycle arrest in human SW620 cells assessed as accumulation at S phase at 1.25 uM after 24 hrs by propidium iodide staining based flow cytometry (reference value: 38.65%); assay type: functional; settings: SW-620
[13] = Cell cycle arrest in human SW620 cells assessed as accumulation at G0/G1 phase at 5 uM after 24 hrs by propidium iodide staining based flow cytometry (reference value: 38.47%); assay type: functional; settings: SW-620
[14] = system: SW-620; experiment: Induction of apoptosis in human SW620 cells assessed as early apoptotic cells at 2.5 uM after 24 hrs by Annexin V-FITC/propidium iodide staining based flow cytometry (reference value: 2.81%); assay type: functional
[15] = system: Mus musculus; experiment: Toxicity in Balb/c athymic nude mouse xenografted with human HCT116 cells assessed as body weight loss at 40 to 80 mg/kg, ip once in 2 days for 24 days measured every 2 days during compound treatment; assay type: organism-based, HCT-116; settings: in vivo; how it was run: as §2
[16] = system: SW-620; experiment: Induction of apoptosis in human SW620 cells assessed as late apoptotic cells at 2.5 uM after 24 hrs by Annexin V-FITC/propidium iodide staining based flow cytometry (reference value: 1.02%); assay type: functional
[17] = system: CT26; experiment: Growth inhibition of mouse CT26 cells assessed as cell viability after 72 hrs by MTT assay; assay type: functional, cell-based; settings: CT26, 72 h; how it was run: as §1
[18] = system: SW-620; experiment: Induction of apoptosis in human SW620 cells assessed as late apoptotic cells at 5 uM after 24 hrs by Annexin V-FITC/propidium iodide staining based flow cytometry (reference value: 1.02%); assay type: functional
[19] = Cell cycle arrest in human SW620 cells assessed as accumulation at G2/M phase at 2.5 uM after 24 hrs by propidium iodide staining based flow cytometry (reference value: 22.88%); assay type: functional; settings: SW-620
[20] = Cell cycle arrest in human SW620 cells assessed as accumulation at G0/G1 phase at 0.3125 uM after 24 hrs by propidium iodide staining based flow cytometry (reference value: 38.47%); assay type: functional; settings: SW-620
[21] = Cell cycle arrest in human SW620 cells assessed as accumulation at G2/M phase at 0.3125 uM after 24 hrs by propidium iodide staining based flow cytometry (reference value: 22.88%); assay type: functional; settings: SW-620
[22] = system: MCF7; experiment: Inhibition of cell migration in human MCF7 cells at 5 uM after 24 hrs by wound healing assay; assay type: functional, cell-based
How it was run: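 MCF-7 monolayers at 80–90% confluence were scratched with a sterile pipette tip. Fresh medium with 10% FBS and compound was added. Wounds were photographed at 0, 12 and 24 h at 37 °C.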

[23] = system: SW-620; experiment: Induction of apoptosis in human SW620 cells assessed as late apoptotic cells at 1.25 uM after 24 hrs by Annexin V-FITC/propidium iodide staining based flow cytometry (reference value: 1.02%); assay type: functional
[24] = Growth inhibition of human SW620 cells assessed as cell viability after 72 hrs by MTT assay; assay type: functional, cell-based; settings: SW-620, 72 h; how it was run: as §1
[25] = system: SW-620; experiment: Induction of apoptosis in human SW620 cells assessed as early apoptotic cells at 1.25 uM after 24 hrs by Annexin V-FITC/propidium iodide staining based flow cytometry (reference value: 2.81%); assay type: functional
[26] = Cell cycle arrest in human SW620 cells assessed as accumulation at S phase at 0.625 uM after 24 hrs by propidium iodide staining based flow cytometry (reference value: 38.65%); assay type: functional; settings: SW-620
[27] = Cell cycle arrest in human SW620 cells assessed as accumulation at S phase at 0.3125 uM after 24 hrs by propidium iodide staining based flow cytometry (reference value: 38.65%); assay type: functional; settings: SW-620
[28] = Cell cycle arrest in human SW620 cells assessed as accumulation at S phase at 5 uM after 24 hrs by propidium iodide staining based flow cytometry (reference value: 38.65%); assay type: functional; settings: SW-620
[29] = system: SW-620; experiment: Induction of apoptosis in human SW620 cells after 24 hrs by Annexin V-FITC/propidium iodide staining based flow cytometry; assay type: functional, cell-based
[30] = system: SW-620; experiment: Induction of apoptosis in human SW620 cells assessed as early apoptotic cells at 0.625 uM after 24 hrs by Annexin V-FITC/propidium iodide staining based flow cytometry (reference value: 2.81%); assay type: functional
[31] = Cell cycle arrest in human SW620 cells assessed as accumulation at G0/G1 phase at 0.625 uM after 24 hrs by propidium iodide staining based flow cytometry (reference value: 38.47%); assay type: functional; settings: SW-620
[32] = Cell cycle arrest in human SW620 cells assessed as accumulation at G0/G1 phase at 2.5 uM after 24 hrs by propidium iodide staining based flow cytometry (reference value: 38.47%); assay type: functional; settings: SW-620
[33] = Cell cycle arrest in human SW620 cells assessed as accumulation at G0/G1 phase at 1.25 uM after 24 hrs by propidium iodide staining based flow cytometry (reference value: 38.47%); assay type: functional; settings: SW-620
[34] = system: MCF7; experiment: Growth inhibition of human MCF7 cells assessed as cell viability after 72 hrs by MTT assay; assay type: functional, cell-based; settings: MCF7, 72 h; how it was run: as §1
[35] = system: A549; experiment: Growth inhibition of human A549 cells assessed as cell viability after 72 hrs by MTT assay; assay type: functional, cell-based; settings: A549, 72 h; how it was run: as §1
[36] = Cell cycle arrest in human SW620 cells assessed as accumulation at G0/G1 phase after 24 hrs by propidium iodide staining based flow cytometry; assay type: functional; settings: SW-620
[37] = system: HCT-116; experiment: Antitumor activity against human HCT116 cells xenografted in ip dosed Balb/c athymic nude mouse assessed as tumor growth inhibition administered once in 2 days for 24 days measured every 2 days during compound treatment; assay type: functional, organism-based; how it was run: as §2
[38] = system: SW-620; experiment: Induction of apoptosis in human SW620 cells assessed as early apoptotic cells at 5 uM after 24 hrs by Annexin V-FITC/propidium iodide staining based flow cytometry (reference value: 2.81%); assay type: functional
[39] = Cell cycle arrest in human SW620 cells assessed as accumulation at G2/M phase at 1.25 uM after 24 hrs by propidium iodide staining based flow cytometry (reference value: 22.88%); assay type: functional; settings: SW-620
[40] = Growth inhibition of human LO2 cells assessed as cell viability after 72 hrs by MTT assay; assay type: cell-based; settings: L02, 72 h; how it was run: as §1

SMILES: Cc1ccccc1-c1ccc2oc(=O)c3[nH]c(=O)n(-c4ccc(CC#N)cc4)c3c2c1
IC50 [1]: > 40 µM
IC50 [2]: > 40 µM
IC50 [3]: > 40 µM

SMILES: Cc1ccccc1-n1c(=O)[nH]c2c(=O)oc3ccc(-c4ccncc4)cc3c21
IC50 [1]: > 40 µM
IC50 [2]: > 40 µM
IC50 [3]: > 40 µM

SMILES: Cc1ccccc1-c1ccc2oc(=O)c3[nH]c(=O)n(-c4ccccc4)c3c2c1
IC50 [3]: > 40 µM

SMILES: O=c1oc2ccc(-c3ccncc3)cc2c2c1[nH]c(=O)n2-c1ccccc1
IC50 [3]: 38.7 µM

SMILES: N#CCc1ccc(-n2c(=O)[nH]c3c(=O)oc4ccc(-c5cccnc5)cc4c32)cc1
IC50 [1]: 29.4 µM
IC50 [2]: > 40 µM
IC50 [3]: > 40 µM

SMILES: Nc1cccc(-c2ccc3oc(=O)c4[nH]c(=O)n(-c5ccccc5)c4c3c2)c1
IC50 [2]: > 40 µM
IC50 [3]: > 40 µM

SMILES: COc1ccc(-n2c(=O)[nH]c3c(=O)oc4ccc(-c5ccncc5)cc4c32)cc1
IC50 [1]: > 40 µM
IC50 [2]: > 40 µM
IC50 [3]: > 40 µM

SMILES: CC(C)(C#N)c1ccc(-n2c(=O)[nH]c3c(=O)oc4ccc(-c5ccncc5)cc4c32)cc1
IC50 [2]: 29 µM
IC50 [3]: 28.6 µM

SMILES: CC(C)(C#N)c1ccc(-n2c(=O)[nH]c3c(=O)oc4ccc(-c5cccnc5)cc4c32)cc1
IC50 [2]: 38.2 µM
IC50 [3]: 25.6 µM

SMILES: COc1ccc(-n2c(=O)[nH]c3c(=O)oc4ccc(-c5cnc6ccccc6c5)cc4c32)cc1
IC50 [1]: > 40 µM
IC50 [2]: > 40 µM
IC50 [3]: > 40 µM

SMILES: O=c1oc2ccc(-c3cccnc3)cc2c2c1[nH]c(=O)n2-c1ccccc1
IC50 [2]: > 40 µM
IC50 [3]: > 40 µM

SMILES: COc1ccc(-n2c(=O)[nH]c3c(=O)oc4ccc(-c5cccnc5)cc4c32)cc1
IC50 [1]: > 40 µM
IC50 [2]: > 40 µM
IC50 [3]: > 40 µM

SMILES: N#CCc1ccc(-n2c(=O)[nH]c3c(=O)oc4ccc(-c5cccc(NS(=O)(=O)c6ccc(F)cc6)c5)cc4c32)cc1
IC50 [1]: > 40 µM
IC50 [2]: > 40 µM
IC50 [3]: > 40 µM

IC50 [17]: 3.5 µM
IC50 [34]: 1.7 µM
IC50 [35]: 9.5 µM
SMILES: CN1c2c(c3cc(-c4cnc5ccccc5c4)ccc3oc2=O)N(c2ccc(C(C)(C)C#N)cc2)C1(C)OC(C)(C)C (stereo unspecified)
Activity [4]: 6.75%
Activity [5]: 9.68%
Activity [6]: 37.2%
inhibition in vivo at 80 mg/kg [7]: 53%
Activity [8]: 9.09%
Activity [9]: 8.96%
inhibition [10]: Active
Activity [11]: 22.8%
Activity [12]: 36.6%
Activity [13]: 60%
Activity [14]: 16.78%
Activity [15]: Non-toxic
IC50 [1]: 1.4 µM
IC50 [2]: 18 µM
Activity [16]: 9.44%
Activity [18]: 11.57%
Activity [19]: 15.3%
Activity [20]: 38.8%
Activity [21]: 26%
inhibition [22]: Active
Activity [23]: 8.43%
IC50 [24]: 3.55 µM
IC50 [3]: > 31 µM
Activity [25]: 16.76%
Activity [26]: 36.9%
Activity [27]: 35.2%
Activity [28]: 30.3%
Activity [29]: Dose-dependent effect
Activity [30]: 8.59%
Activity [31]: 40.3%
Activity [32]: 47.5%
Activity [33]: 43%
Activity [36]: Dose-dependent effect
TGI [37]: Dose-dependent effect
Activity [38]: 31.33%
Activity [39]: 20.5%
IC50 [40]: 37 µM
